UPR XBP1 act – activators of adaptive arm of unfolded protein response (XBP1); activation, % at 20 µM; AID 463104; actives 0.33% (n = 330,000); CHO-XBP1 luciferase reporter, IRE1-XBP1 UPR activation, luminescence; percent of tunicamycin response, DMSO as zero;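 active = versus positive control, 20 µM dose yields 30% or more activation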;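 note: 100% = tunicamycin at 10 µg/mL and 0% = DMSO only wells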
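Material: CHO cell line with stable XBP1 luciferase reporter; schedule: 16-18 h cell attachment at 37 °C, then 6 h compound exposure; signal: glow luminescence from Steady-Glo reagent; medium: serum-containing F12 medium, 10% FBS; benchmarks: tunicamycin 10 µg/mL and vehicle-only wells; read-out: percent activation relative to tunicamycin reference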
HCV NS3 hel inh – blocks Hepatitis C virus NS3 helicase unwinding | NS3 helicase DNA unwinding, Cy5 molecular beacon fluorescence | inhibition, % at 10.9 µM | actives 0.56% (n = 290,000);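 active = inhibition above the mean of all tested compounds plus 3 SD, set per campaign, cut at about 35% in these data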;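 note: 0% = DMSO wells and 100% = thioflavine S control wells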
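System: Hepatitis C virus NS3 helicase domain fragment enzyme | Reagent: Annealed dual-labelled DNA beacon duplex, ATP-started | Compound dosing: 10.9 µM single point, 0.8% DMSO | Incubation: 1 h reaction at 25 °C, ATP-initiated | Technique: Cy5 fluorescence | Evaluation: Percent inhibition from t60/t0 fluorescence ratio | Benchmarks: Low DMSO, high thioflavine S at 110 µM | Replication: Singlicate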
p97 ATPase inh – blocks human p97 ATPase activity | recombinant p97 ATPase, Kinase-Glo ATP luminescence, 3 h | inhibition, % at 8 µM | actives 0.42% (n = 220,000) | AID 1481; in the data active = inhibition above about 15%;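 note: 0% = DMSO vehicle and 100% = wells lacking enzyme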
UPR CHOP act – activators of apoptotic arm of unfolded protein response (CHOP) | CHO-CHOP luciferase reporter, UPR activation, luminescence; percent of tunicamycin response over DMSO baseline | activation, % at 10 µM | actives 0.34% (n = 330,000);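 active = at 10 µM dose, activation of 40% or more, normalized to positive control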;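 note: 100% = tunicamycin at 10 µg/mL and 0% = DMSO alone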
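Test system: CHO CHOP reporter cells. Input: 500 CHO-CHOP cells per well. Medium: F12 with 10% FBS. Technique: luciferase luminescence. Measure: percent activation relative to tunicamycin control. Dosing: 10 µM compound, 0.5% DMSO. Timing: 16-18 h cell attachment, then 6 h compound exposure, 37 °C.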
PfM18AAP inh-1 – blocks P. falciparum M18 aspartyl aminopeptidase; recombinant PfM18AAP, H-Glu-NHMec fluorogenic cleavage; inhibition, % at 7.35 µM; actives 1.2% (n = 290,000); AID 1822;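 active = inhibition above the campaign mean inhibition over all tested compounds plus 3 SD, cut at about 28% in these data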;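 note: 0% = plate median of test compound wells and 100% = 2 mM ZnCl2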
CHOP inh – CHOP inhibition in unfolded protein response | CHO-K1 CHOP-promoter luciferase, tunicamycin-induced, 15-18 h | inhibition, % at 10 µM | actives 3.8% (n = 220,000) | AID 2732;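 active = compounds that reduced the stress-induced luciferase reporter signal by more than about 70% of percent inhibition, limit read from the data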;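 note: 0% = tunicamycin plus vehicle and 100% = wells without tunicamycin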
PfM18AAP inh-2 – confirmation of Plasmodium falciparum M18 aspartyl aminopeptidase inhibitors; shares compounds with PfM18AAP inh-1; recombinant PfM18AAP, H-Glu-NHMec fluorogenic cleavage; inhibition, % at 7.35 µM; actives 28% (n = 2,400);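 active = mean inhibition over replicate wells above the hit cutoff set for the earlier primary screen, cut at about 29% in these data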;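 note: 0% = median of test compound wells and 100% = 2 mM ZnCl2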
CTSL1 confirm – Cathepsin L (human) inhibition, confirmation; purified cathepsin L1, Z-Leu-Arg-MCA fluorescence; 2,400 tested, under 10 active; shares compounds with PfM18AAP inh-1; inhibition, % at 5.96 µM;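 active = average inhibition across replicates above the hit cutoff set in the earlier primary screen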;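 note: 0% = median of test compound wells and 100% = Z-Phe-Ala-diazomethylketone 1 µM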
Target sequence (P07711 whole entry, looked up): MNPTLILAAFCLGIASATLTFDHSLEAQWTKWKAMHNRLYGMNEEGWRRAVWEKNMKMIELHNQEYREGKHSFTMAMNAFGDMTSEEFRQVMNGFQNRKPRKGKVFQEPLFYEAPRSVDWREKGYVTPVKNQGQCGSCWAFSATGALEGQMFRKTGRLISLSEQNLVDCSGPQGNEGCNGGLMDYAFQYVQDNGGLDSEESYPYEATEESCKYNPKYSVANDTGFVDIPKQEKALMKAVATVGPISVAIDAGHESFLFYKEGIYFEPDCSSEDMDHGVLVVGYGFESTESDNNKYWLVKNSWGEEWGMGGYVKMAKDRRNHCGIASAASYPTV
The depositor's hits bear a star; · = no result given. The list is not random: actives were taken first. Their share in the collection is about 4.5%.

SMILES | UPR XBP1 act | HCV NS3 hel inh | p97 ATPase inh | UPR CHOP act | PfM18AAP inh-1 | CHOP inh | PfM18AAP inh-2 | CTSL1 confirm
Cc1cc(C(C)(C)C)oc1C(=O)O | 0 | -6 | 0 | 0 | -6 | 12 | · | ·
COc1cc(/C=N/n2cc(-c3ccccc3)[nH]c2=S)cc(OC)c1O | -3 | 9 | 5 | 0 | 62* | 12 | 48* | 2
COC(=O)c1ccc2c(c1)SC1=C(CCCC1=O)N2 | 1 | 3 | 0 | 3 | 14 | -6 | · | ·
COc1ccc(N(CC(=O)N2CCN(Cc3ccccc3)CC2)S(C)(=O)=O)cc1Cl | 1 | -19 | · | 0 | -14 | · | · | ·
COC(=O)CSc1ccc(S(=O)(=O)N2CCCCCC2)cc1[N+](=O)[O-] | -3 | 10 | 5 | -1 | 1 | 18 | · | ·
C/C(=N\Nc1ncc(Cl)cc1Cl)c1ccccn1 | · | 6 | -2 | · | 38* | 42 | -11 | -9
O=C(O)c1cccc(-c2ccc(/C=N/n3cnnc3)o2)c1 | -6 | 2 | · | 3 | 32* | · | -12 | 7
Nc1nncn1C(=O)c1ccc(Cl)cc1Cl | -3 | 12 | -3 | -1 | 37* | 9 | 51* | -1
CCN(CC)S(=O)(=O)c1ccc(N/N=C/c2cccnc2)nc1 | 1 | -8 | 5 | -2 | 20 | 1 | · | ·
COc1ccc(C(=O)NC(=S)NC(C)C)cc1Br | 3 | 3 | -5 | 1 | 1 | 32 | · | ·
COc1ccc(-c2cc(-c3cccs3)c(C#N)c(SCC(=O)NCc3ccccc3)n2)cc1 | 0 | 1 | 2 | 15 | 0 | -10 | · | ·
COc1ccc(C(=O)N2CCC(C(=O)O)CC2)c2ccccc12 | 1 | 5 | · | 2 | -6 | · | · | ·
COCCNC(=O)c1cn(C)c2ccc(S(=O)(=O)N3CCCC3)cc2c1=O | -8 | 4 | · | 0 | -8 | · | · | ·
C=C(C(=O)c1ccccc1)C(c1ccccc1)C(C)C(=O)c1ccccc1 (centres undefined) | -1 | 8 | -3 | 2 | -3 | 6 | · | ·
O=C(NNc1ccc([N+](=O)[O-])cc1)c1ccccc1F | · | 1 | 7 | · | 39* | 9 | 16 | 9
O=C1CC(c2ccccc2)=NN1c1nc(-c2ccccc2)cs1 | 3 | 7 | 5 | 2 | 33* | 4 | -29 | 2
CCN(C[C@H]1N[C@@](CC)(C(=O)OC)[C@H]2C(=O)N(Cc3ccccc3)C(=O)[C@@H]12)C(=O)C1CCCCC1 | -3 | · | · | 1 | · | · | · | ·
Cc1ccsc1C(=O)NNC(=O)Nc1ccc(Cl)c(Cl)c1 | 0 | -12 | -4 | 2 | 41* | 10 | 28 | 0
CC(=O)Nc1ccc(N2CCN(c3ccc(C(F)(F)F)cn3)CC2)nc1 | -1 | 7 | -4 | 0 | -3 | -21 | · | ·
COc1ccc(C2C3=C(CC(C)(C)CC3=O)Oc3ncn(CC(C)C)c(=N)c32)cc1 (centres undefined) | -2 | -9 | 0 | 0 | -9 | 6 | · | ·
Oc1ccc(/C=N/n2cc(-c3ccccc3)[nH]c2=S)cc1 | -4 | 0 | 5 | 4 | 61* | 9 | 41* | 4
Cc1occc1C(=O)NNC(=O)Nc1ccc(Cl)c(Cl)c1 | -3 | -5 | 1 | 0 | 23 | 25 | · | ·
O=C(O)C1Sc2[nH]c(=O)sc2C2c3ccc(O)cc3OC(=O)C12 (centres undefined) | 0 | 5 | 12 | -2 | 38* | 6 | 5 | -7
Oc1ccc(O)c(Cc2nc3ccccc3[nH]2)c1 | -5 | 6 | 7 | 5 | 44* | -40 | 71* | -6
CCOC(=O)c1c(-c2ccc(C)o2)csc1NC(=O)CSc1ncn[nH]1 | -4 | -1 | 3 | -1 | 61* | 30 | 26 | 2
SMILES | UPR XBP1 act | HCV NS3 hel inh | p97 ATPase inh | UPR CHOP act | PfM18AAP inh-1 | CHOP inh | PfM18AAP inh-2 | CTSL1 confirm
CCOC(=O)c1c(C)oc2c1c(C=NCCO)c(O)c1ccccc12 | · | 3 | 5 | · | 8 | 50 | · | ·
O=C(Cc1ccccc1)NNC(=S)Nc1ccccc1 | -1 | 7 | 2 | -1 | 19 | 33 | · | ·
O=C(NNc1nc2c(F)cccc2s1)C1=COCCO1 | -2 | 10 | 6 | -2 | 44* | 2 | 11 | -1
Cc1c(C(=O)N2CCC3(CC2)CC(=O)c2ccccc2O3)cccc1[N+](=O)[O-] | -2 | · | · | 0 | · | · | · | ·
Cc1ccc(Cl)cc1NC(=O)Cn1nc(-c2cccs2)ccc1=O | -4 | 27 | · | 0 | 3 | · | · | ·
CCOC(=O)Cn1c(=NC(=O)c2cc(-c3cccs3)nc3ccccc23)sc2cc(S(N)(=O)=O)ccc21 | 2 | 2 | 2 | 5 | -1 | 27 | · | ·
COC(=O)c1cc(O)c(O)c(O)c1 | 2 | 5 | 7 | 0 | 32* | -4 | -5 | 10
Fc1ccccc1NC(=S)Nn1cnnc1 | -7 | 5 | · | 0 | 75* | · | 54* | -5
Cc1ccc(OCC(=O)n2cnnc2N)c(C)c1 | -1 | -6 | 4 | 2 | 57* | -9 | 54* | -4
CN1CCc2cccc3c2[C@@H]1Cc1ccc(O)c(O)c1-3 | -5 | -50 | 6 | 0 | 36* | 0 | 79* | 3
CCN(CC)C(=S)SCC(=O)Nc1nc(=O)c2ccccc2s1 | 2 | -4 | 4 | 3 | 32* | -12 | -53 | -9
CC(C)(C)NC(=S)Nc1ccc(Br)cc1 | 0 | 14 | 5 | 1 | 3 | 24 | · | ·
NNC(=S)Nc1cc(S(=O)(=O)N2CCOCC2)ccc1N1CCOCC1 | 0 | 3 | 0 | 1 | 40* | -24 | 14 | -8
O=C(N/N=C/c1coc2ccccc2c1=O)c1ccccc1Br | -1 | 4 | -4 | -1 | 36* | 41 | -29 | 0
O=c1/c(=C/c2cccc3ccccc23)sc2ncnn12 | 2 | -2 | 1 | -3 | 44* | 33 | 35* | -5
CC(OC(=O)[C@@H]1CCCN1C(=O)c1cccs1)C(=O)Nc1cccc([N+](=O)[O-])c1 (some centres undefined) | 1 | · | · | 1 | · | · | · | ·
CC(C)c1ccc(N2C(=O)C(Cl)=C(N3CCOCC3)C2=O)cc1 | 1 | 3 | · | 4 | 38* | · | -28 | -1
COc1cc(NC(=O)c2ccco2)c(OC)cc1NC(=O)CCC(=O)Nc1cc(C)ccc1C | -2 | -10 | 3 | 1 | 0 | 11 | · | ·
O=C1CSC(=S)N1N=C1CCCCCC1 | · | 8 | -4 | · | 39* | -3 | 1 | -1
Cc1ccc(NS(=O)(=O)c2cc([N+](=O)[O-])ccc2NNC(=S)Nc2cc(C)ccc2C)c(C)c1 | 0 | 21 | -3 | 5 | 39* | 89* | 39* | 0
